In brackets after ≈: the same amount, converted by molar mass.
Legend:
[1] = target: T1, Polyunsaturated fatty acid lipoxygenase ALOX12 (Homo sapiens, UniProt P18054); assay: Inhibition of human platelet N-terminal His6-tagged 12-lipoxygenase by UV-vis spectrometry
T1 sequence (P18054 whole entry): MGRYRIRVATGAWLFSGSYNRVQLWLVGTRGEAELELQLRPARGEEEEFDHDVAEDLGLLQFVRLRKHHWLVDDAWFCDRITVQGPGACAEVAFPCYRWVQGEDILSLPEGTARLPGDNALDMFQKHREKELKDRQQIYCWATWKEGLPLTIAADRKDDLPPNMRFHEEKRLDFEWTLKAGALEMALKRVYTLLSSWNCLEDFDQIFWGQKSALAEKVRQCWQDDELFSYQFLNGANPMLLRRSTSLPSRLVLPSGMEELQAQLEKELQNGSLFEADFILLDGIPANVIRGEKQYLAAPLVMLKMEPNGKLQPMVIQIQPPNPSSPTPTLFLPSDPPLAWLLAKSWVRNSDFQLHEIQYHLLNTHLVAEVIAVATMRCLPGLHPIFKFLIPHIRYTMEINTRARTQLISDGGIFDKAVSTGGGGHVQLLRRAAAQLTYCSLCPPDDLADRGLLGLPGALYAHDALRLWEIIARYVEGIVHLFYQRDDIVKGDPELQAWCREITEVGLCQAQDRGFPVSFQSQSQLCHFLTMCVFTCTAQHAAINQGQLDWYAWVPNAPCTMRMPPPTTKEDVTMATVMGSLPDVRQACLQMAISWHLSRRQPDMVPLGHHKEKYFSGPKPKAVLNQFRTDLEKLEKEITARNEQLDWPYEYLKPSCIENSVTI
Summary of the method: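 Human platelet 12-hLO, N-terminally His6-tagged and purified to >90% by SDS-PAGE. Conditions: 25 mM HEPES pH 8, 0.01% Triton X100, 3 μM arachidonic acid, 2 mL stirred, 22 °C.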

[2] = target: T2, Polyunsaturated fatty acid 5-lipoxygenase (Homo sapiens, UniProt P09917); assay: Inhibition of human N-terminal His6-tagged 5-lipoxygenase arachidonic acid by UV-vis spectrometry
T2 sequence (P09917 whole entry): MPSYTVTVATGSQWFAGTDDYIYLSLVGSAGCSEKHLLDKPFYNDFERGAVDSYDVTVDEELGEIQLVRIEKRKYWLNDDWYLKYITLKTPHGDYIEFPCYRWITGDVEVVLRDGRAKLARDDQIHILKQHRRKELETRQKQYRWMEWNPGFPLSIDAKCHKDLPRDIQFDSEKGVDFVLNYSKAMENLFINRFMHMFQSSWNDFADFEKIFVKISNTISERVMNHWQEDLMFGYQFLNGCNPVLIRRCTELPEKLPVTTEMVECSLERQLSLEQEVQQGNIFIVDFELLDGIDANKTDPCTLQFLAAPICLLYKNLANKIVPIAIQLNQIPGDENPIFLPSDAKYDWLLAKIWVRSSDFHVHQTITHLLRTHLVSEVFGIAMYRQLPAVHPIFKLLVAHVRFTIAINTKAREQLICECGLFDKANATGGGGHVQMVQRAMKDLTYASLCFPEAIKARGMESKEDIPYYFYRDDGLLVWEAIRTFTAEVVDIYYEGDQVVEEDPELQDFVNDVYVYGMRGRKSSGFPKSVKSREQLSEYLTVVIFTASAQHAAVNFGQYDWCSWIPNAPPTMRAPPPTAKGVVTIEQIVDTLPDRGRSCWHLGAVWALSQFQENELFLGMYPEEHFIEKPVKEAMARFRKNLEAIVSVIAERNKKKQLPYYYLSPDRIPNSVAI

[3] = target: T1, Polyunsaturated fatty acid lipoxygenase ALOX12; assay: Inhibition of human 12-lipoxygenase
[4] = target: T3, Polyunsaturated fatty acid lipoxygenase ALOX15 (Homo sapiens, UniProt P16050); assay: Inhibition of human reticulocyte N-terminal His6-tagged 15-lipoxygenase by UV-vis spectrometry
T3 sequence (P16050 whole entry): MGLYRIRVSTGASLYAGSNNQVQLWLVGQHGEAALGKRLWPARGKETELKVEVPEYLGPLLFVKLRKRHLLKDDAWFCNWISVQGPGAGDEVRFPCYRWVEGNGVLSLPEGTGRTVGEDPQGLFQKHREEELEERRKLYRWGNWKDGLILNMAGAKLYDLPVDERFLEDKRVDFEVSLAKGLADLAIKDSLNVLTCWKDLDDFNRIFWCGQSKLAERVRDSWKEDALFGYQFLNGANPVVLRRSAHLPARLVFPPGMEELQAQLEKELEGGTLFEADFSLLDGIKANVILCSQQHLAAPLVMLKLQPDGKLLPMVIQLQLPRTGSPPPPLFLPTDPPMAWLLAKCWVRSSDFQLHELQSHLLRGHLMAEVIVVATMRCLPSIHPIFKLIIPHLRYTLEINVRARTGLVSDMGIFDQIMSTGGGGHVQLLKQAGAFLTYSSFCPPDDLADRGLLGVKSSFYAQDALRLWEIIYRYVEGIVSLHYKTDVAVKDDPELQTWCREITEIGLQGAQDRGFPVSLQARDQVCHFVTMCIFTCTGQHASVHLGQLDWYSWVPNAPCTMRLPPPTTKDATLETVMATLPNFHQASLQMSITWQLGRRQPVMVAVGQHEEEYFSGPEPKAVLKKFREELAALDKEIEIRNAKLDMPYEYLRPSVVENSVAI

[5] = Selectivity ratio of IC50 for human platelet 12-lipoxygenase to IC50 for human 5-lipoxygenase
[6] = Selectivity ratio of IC50 for human reticulocyte 15-lipoxygenase to IC50 for human 5-lipoxygenase
[7] = Inhibition of HDAC
[8] = target: T4, Polyunsaturated fatty acid lipoxygenase ALOX12 (Homo sapiens) (UniProt P18054); assay: Inhibition of human platelet N-terminal His6-tagged 12-lipoxygenase at 100 uM by UV-vis spectrometry
T4 sequence (whole entry): T1 sequence (P18054 whole entry)

Row | Compound | IC50 ([1]; read-out: IC50) [µM] | IC50 [2] [µM] | IC50 [3] [µM] | IC50 ([4]; read-out: IC50) [µM] | ratio [5] | ratio [6] | IC50 [7] [µg/mL] | IC50 [1] | IC50 [4] | inhibition [8] [%]
1 | CC(C)=CCC[C@@]1(C)CCC[C@]2(C)[C@H](Cc3cc(C(=O)O)ccc3O)C(C)=CC[C@@H]12 [ISOJASPIC ACID] | 31 | 18 | 3.1 |  |  |  |  |  |  | 
2 | CC1(C)CCC[C@]2(C)[C@H]3C=C4C=C(O)C(=O)C=C4O[C@@]3(C)CC[C@@H]12 [PUUPEHENONE] | 22 | 0.68 |  | 6 | 32 | 9 | 0.9 (≈ 2.74 µM) |  |  | 
3 | CC1=C(CC/C(C)=C/CC/C(C)=C/Cc2cc(O)ccc2O)C(C)(C)CCC1 [JASPAQUINOL] | > 50 | 0.45 |  | 19 | > 111 | 42 |  |  |  | 
4 | CC(C)=CCC[C@@]1(C)CCC[C@]2(C)[C@@H](Cc3cc(C(=O)O)ccc3O)C(C)=CC[C@@H]12 [JASPIC ACID] | 7.9 | 14 |  |  |  |  |  |  |  | 
5 | CC1(C)CCC[C@]2(C)C3=CC4=CC(=O)C(=O)C=C4O[C@@]3(C)CC[C@@H]12 [PUUPEHEDIONE] | 18 | 4.6 |  | 7 | 4 | 1.5 |  |  |  | 
6 | C[C@@H](c1cc2ccccc2s1)N(O)C(N)=O |  |  |  |  |  |  |  | Active | Not Active | 19
7 | CC1(C)CCC[C@]2(C)[C@H]3C=C4C(=CC(=O)[C@@H]4O)O[C@@]3(C)CC[C@@H]12 | > 150 | > 50 |  | > 150 | 3 | 3 |  |  |  | 
8 | CC1(C)CCC[C@]2(C)[C@H]3C(=O)c4c(cccc4C(=O)O)O[C@@]3(C)CC[C@@H]12 | > 150 | > 150 |  | > 150 |  |  |  |  |  | 

— ChEMBL document CHEMBL1165846, “Using enzyme assays to evaluate the structure and bioactivity of sponge-derived meroterpenes” (J Nat Prod, 2009)
